Data on one compound can be found in ChEMBL document CHEMBL4765301, “Discovery of novel TNNI3K inhibitor suppresses pyroptosis and apoptosis in murine myocardial infarction injury” (Eur J Med Chem, 2020).

Activity calls are given as the source filed them. The rule behind the calls is not given here.

Assay [1] concerns H9c2. The assay can be described thus: Inhibition of OGD-induced apoptosis in rat H9c2 cells assessed as reduction in GSDMD activation at 0.5 to 1 uM by Western blot analysis. The conditions noted are these: dose 0.5-1 µM. It counts as functional, cell-based. The method, boiled down:
(§1)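 H9c2 cells under OGD were treated with saline or 0.5 or 1.0 µM inhibitor. Cells were trypsinised, washed in cold PBS, lysed in RIPA with sonication and centrifuged 30 min. Total protein was quantified and separated by SDS-PAGE, then transferred to PVDF. Blots were probed with primary and secondary antibodies and detected by ECL.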
In general terms: Immunoblotting shows a protein as a band on a membrane.

For assay [2], the target named is T1, Serine/threonine-protein kinase TNNI3K (Homo sapiens) (UniProt Q59H18).
T1 sequence (whole entry): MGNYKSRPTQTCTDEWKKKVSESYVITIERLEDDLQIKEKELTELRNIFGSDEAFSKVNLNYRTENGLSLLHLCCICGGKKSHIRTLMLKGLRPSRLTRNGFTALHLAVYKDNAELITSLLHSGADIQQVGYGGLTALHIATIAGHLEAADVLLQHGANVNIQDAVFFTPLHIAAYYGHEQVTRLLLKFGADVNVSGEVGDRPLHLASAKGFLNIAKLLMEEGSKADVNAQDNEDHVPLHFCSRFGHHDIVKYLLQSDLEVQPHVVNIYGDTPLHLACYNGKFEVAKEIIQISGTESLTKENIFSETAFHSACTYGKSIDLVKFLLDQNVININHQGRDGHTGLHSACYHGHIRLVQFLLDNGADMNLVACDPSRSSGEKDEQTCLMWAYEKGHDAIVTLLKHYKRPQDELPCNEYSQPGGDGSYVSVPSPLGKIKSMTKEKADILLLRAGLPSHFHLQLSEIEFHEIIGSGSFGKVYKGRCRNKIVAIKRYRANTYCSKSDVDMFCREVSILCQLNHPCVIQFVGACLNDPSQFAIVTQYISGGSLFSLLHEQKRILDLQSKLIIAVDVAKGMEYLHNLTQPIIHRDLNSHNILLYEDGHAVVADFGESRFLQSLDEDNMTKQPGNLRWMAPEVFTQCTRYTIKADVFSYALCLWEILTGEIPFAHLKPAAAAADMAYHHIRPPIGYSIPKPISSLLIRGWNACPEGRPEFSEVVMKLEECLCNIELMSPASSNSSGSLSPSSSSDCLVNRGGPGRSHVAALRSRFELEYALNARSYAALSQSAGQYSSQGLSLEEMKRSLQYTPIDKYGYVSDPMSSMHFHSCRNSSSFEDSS
The assay can be described thus: Inhibition of TNNI3K (unknown origin) assessed as residual activity at 1 uM using biotinylated CTnI as substrate by HTRF analysis relative to control. The method, boiled down:
(§2)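 TNNI3K was assayed by HTRF using a GST-tagged TNNI3K kinase domain and a biotinylated cardiac troponin I substrate peptide, followed by the two HTRF detection reagents. Compounds were screened at 1.0 µM, then IC50s were determined.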
(TR-FRET usually uses a lanthanide donor and a delayed reading to cut background.)

Assay [3] has as its system H9c2. Briefly: Inhibition of OGD-induced apoptosis in rat H9c2 cells assessed as necrotic cells at 0.5 uM incubated for 24 hrs by annexinV-FITC and PI staining based flow cytometry analysis (reference value: 2.45 %). It counts as functional. For orientation: In flow cytometry, cells or beads pass a laser one at a time.
Assay [4] has as its system Mus musculus. Briefly: Cardioprotective activity in C57BL/6 mouse model of myocardial infarction assessed as reduction in infarct area at 25 mg/kg, ip administered for 28 days and measured on day 28 by TTC staining based fluorescence microscopy. In kind it is functional, organism-based. The settings on record: time 28.0 day. The method, boiled down:
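Male C57BL/6 mice (5-6 weeks); MI by permanent LAD ligation under ip ketamine (100mg/kg)/xylazine (10mg/kg) with ventilation; sham group operated without LAD occlusion. Post-MI mice randomised to sham, normal saline or inhibitor groups (n=4); 25 mg/kg given ip every two days. Hearts assessed after 28 days: TTC staining (infarct yellow-white, viable red), Masson's trichrome (blue collagen) and H&E.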

Assay [5] deals with Vascular endothelial growth factor receptor 1 (Homo sapiens) (UniProt P17948). The assay can be described thus: Inhibition of recombinant human FLT1 (783 to end residues) assessed as residual activity at 1 uM using KKKSPGEYVNIEFG as substrate incubated for 40 mins by [gamma-33P]-ATP scintillation counting based radiometry assay relative to control.
In assay [6] the test system is Mus musculus. The assay can be described thus: In vivo inhibition of TNNI3K in C57BL/6 mouse assessed as p38 phosphorylation at 25 mg/kg, ip administered for 28 days and measured on day 28 by immunohistochemical staining based fluorescence microscopy. In kind it is functional, organism-based. The settings on record: time 28.0 day. The essentials:
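Male C57BL/6 mice (5-6 weeks) with LAD-ligation MI; sham, saline or 25 mg/kg ip every two days, n=4, 28 days. Heart sections given EDTA (pH 8.0) or citrate (pH 6.0) microwave antigen retrieval, then primary antibody 30-40 min at 37°C. Detection by HRP polymer secondary with DAB (IHC) or fluorescent secondary (IF). Positive cells were quantified.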

The target in assay [7] is T2, Serine/threonine-protein kinase TNNI3K (Homo sapiens, UniProt Q59H18).
T2 sequence (Q59H18 whole entry): T1 sequence (whole entry)
The assay can be described thus: Inhibition of TNNI3K (unknown origin) using biotinylated CTnI as substrate by HTRF analysis. The method, boiled down: as §2

The test system of assay [8] is Mus musculus. The assay can be described thus: Cardioprotective activity in C57BL/6 mouse model of myocardial infarction assessed as reduction in ventricular dilatation at 25 mg/kg, ip administered for 28 days and measured on day 28 by H and E staining based fluorescence microscopy. It counts as functional, organism-based. The conditions noted are these: time 28.0 day. The essentials: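 MI made in male C57BL/6 mice (5-6 weeks) by permanent LAD ligation under ip ketamine (100mg/kg)/xylazine (10mg/kg), ventilated. Groups: sham, saline (NS), inhibitor 25 mg/kg ip every two days, n=4. Hearts examined after 28 days; TTC, Masson's trichrome and H&E staining of sections for infarct, collagen/scar, LV inflammatory cells and dilatation.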

In assay [9] the test system is H9c2. Briefly: Inhibition of OGD-induced apoptosis in rat H9c2 cells assessed as reduction in caspase1 activation at 0.5 to 1 uM by Western blot analysis. In kind it is functional, cell-based. The conditions noted are these: dose 0.5-1 µM. The method, boiled down: as §1

Sequence of Vascular endothelial growth factor receptor 1 (Homo sapiens) (P17948 whole entry): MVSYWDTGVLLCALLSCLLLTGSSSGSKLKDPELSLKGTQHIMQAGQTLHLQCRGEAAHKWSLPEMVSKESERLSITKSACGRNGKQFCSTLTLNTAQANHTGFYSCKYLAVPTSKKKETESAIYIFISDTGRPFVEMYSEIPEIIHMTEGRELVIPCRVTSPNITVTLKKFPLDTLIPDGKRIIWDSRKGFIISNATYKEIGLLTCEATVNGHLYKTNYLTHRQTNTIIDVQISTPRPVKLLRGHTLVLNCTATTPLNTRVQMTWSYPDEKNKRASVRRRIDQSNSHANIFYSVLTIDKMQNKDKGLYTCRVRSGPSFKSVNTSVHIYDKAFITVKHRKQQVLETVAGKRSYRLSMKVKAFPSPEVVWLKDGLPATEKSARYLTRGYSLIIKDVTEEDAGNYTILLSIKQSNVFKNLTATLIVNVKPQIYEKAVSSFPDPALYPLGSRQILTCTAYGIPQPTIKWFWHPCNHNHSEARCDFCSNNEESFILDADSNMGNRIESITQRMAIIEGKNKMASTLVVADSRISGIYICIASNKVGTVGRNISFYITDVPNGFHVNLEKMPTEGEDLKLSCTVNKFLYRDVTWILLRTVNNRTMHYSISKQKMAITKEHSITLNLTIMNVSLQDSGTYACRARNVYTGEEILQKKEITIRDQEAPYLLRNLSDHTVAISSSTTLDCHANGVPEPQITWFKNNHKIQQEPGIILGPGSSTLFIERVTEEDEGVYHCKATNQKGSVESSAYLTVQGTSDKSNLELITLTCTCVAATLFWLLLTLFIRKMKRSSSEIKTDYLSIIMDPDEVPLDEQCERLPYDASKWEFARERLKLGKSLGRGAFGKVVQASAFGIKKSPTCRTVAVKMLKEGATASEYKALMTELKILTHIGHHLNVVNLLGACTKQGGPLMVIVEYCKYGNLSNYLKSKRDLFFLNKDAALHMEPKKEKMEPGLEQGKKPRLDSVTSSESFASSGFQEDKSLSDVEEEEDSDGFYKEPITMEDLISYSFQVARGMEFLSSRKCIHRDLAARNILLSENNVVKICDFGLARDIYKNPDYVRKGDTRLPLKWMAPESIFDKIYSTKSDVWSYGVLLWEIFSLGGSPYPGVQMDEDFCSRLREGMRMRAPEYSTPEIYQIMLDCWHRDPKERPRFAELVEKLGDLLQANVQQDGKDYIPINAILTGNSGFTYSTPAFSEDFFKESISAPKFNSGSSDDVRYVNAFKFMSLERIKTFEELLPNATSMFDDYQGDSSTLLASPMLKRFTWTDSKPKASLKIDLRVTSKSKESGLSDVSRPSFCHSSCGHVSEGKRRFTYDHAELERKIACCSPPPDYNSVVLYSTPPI

One may read the inhibition as the change of the read-out against control, counted positive when it falls. Broadly, the IC50 is the point on the concentration scale where inhibition reaches its midpoint. Read a high IC50 as a need for much substance. With `CN(C)CCCN1CCc2c(sc3ncnc(Nc4ccc(N(C)C)c(NC(=O)c5ccco5)c4)c23)C1`, the inhibition entry with H9c2 [1], with Mus musculus [6] and with H9c2 [9] was “Active” each time. Further, the Activity in assay [2] worked out at 28%; in assay [5] it was 91%. Moreover, the inhibition at 0.5 µM in the assay with H9c2 [3] came out at 2.24%. For the same compound, the result in the assay on Mus musculus [4] and in the assay on Mus musculus [8] was Active. In assay [7], this compound returned an IC50 of 240 nM.
